Test [1] can be described thus: Inhibition of deubiquitinase in HEK293T cells assessed as stabilization of K48-linked HMW-Ub protein by Western blot analysis. It counts as cell-based, Homo sapiens. A general note: Immunoblotting shows a protein as a band on a membrane.
For test [2], the target named is Ubiquitin carboxyl-terminal hydrolase 28 (Homo sapiens) (UniProt Q96RU2). Briefly: Inhibition of USP28 in HEK293T cell lysates at 25 uM using HA-tagged vinyl-sulfone as substrate preincubated for 19 to 60 mins followed by substrate addition and measured after 19 to 25 mins by Western blot analysis. Type of test: subcellular. Conditions: Lysate.
Chain of Ubiquitin carboxyl-terminal hydrolase 28 (Homo sapiens) (Q96RU2 whole entry): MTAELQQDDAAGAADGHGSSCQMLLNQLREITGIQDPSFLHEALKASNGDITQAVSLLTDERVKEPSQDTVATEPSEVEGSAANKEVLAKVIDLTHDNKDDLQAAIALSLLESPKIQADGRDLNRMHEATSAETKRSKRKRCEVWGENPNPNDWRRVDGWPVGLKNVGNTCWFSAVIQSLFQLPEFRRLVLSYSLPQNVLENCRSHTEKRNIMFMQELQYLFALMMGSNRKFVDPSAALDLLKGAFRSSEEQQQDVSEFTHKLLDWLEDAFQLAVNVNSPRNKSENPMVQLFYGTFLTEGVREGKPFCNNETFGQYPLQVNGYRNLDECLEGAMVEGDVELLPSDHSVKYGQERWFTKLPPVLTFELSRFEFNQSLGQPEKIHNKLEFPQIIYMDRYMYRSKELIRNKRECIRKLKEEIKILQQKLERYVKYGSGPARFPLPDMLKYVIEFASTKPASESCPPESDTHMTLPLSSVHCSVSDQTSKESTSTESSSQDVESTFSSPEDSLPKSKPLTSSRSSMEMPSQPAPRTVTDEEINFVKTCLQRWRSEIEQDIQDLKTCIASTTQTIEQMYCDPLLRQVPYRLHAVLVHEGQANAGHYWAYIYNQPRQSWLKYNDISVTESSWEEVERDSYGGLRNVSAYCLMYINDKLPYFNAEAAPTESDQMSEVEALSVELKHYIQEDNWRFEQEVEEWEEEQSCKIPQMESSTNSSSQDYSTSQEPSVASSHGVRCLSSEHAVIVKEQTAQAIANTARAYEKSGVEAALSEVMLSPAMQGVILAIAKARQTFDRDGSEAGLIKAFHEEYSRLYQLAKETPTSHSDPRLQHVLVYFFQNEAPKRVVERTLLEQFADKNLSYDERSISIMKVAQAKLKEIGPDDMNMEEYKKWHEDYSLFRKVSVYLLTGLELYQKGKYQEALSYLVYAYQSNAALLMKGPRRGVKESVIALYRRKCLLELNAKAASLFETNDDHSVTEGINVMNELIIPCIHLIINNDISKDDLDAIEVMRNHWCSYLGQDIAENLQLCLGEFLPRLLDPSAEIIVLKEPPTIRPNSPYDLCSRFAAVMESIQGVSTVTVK
Test [3] addresses Ubiquitin carboxyl-terminal hydrolase 7 (Homo sapiens) (UniProt Q93009). Briefly: Inhibition of USP7 in HEK293T cell lysates at 25 uM using HA-tagged vinyl-sulfone as substrate measured after 2 to 30 mins by Western blot analysis. Type of test: subcellular. To be noted: Lysate. In outline:
(§1)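 HEK 293T lysate (1.5 mg/ml) given compound (25 μM) or DMSO at the same time as HA-Ub-VS (1.5 μM). Aliquots withdrawn over time were run on SDS-PAGE and immunoblotted for HA.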

The target of test [4] is Ubiquitin carboxyl-terminal hydrolase 15 (Homo sapiens) (UniProt Q9Y4E8). Kind of test: Inhibition of USP15 in HEK293T cell lysates at 25 uM using HA-tagged vinyl-sulfone as substrate measured after 2 to 30 mins by Western blot analysis. Type of test: subcellular. To be noted: Lysate. The method, boiled down:
as §1

Test [5] deals with T1, Ubiquitin carboxyl-terminal hydrolase isozyme L3 (Homo sapiens) (UniProt P15374).
T1 sequence (whole entry): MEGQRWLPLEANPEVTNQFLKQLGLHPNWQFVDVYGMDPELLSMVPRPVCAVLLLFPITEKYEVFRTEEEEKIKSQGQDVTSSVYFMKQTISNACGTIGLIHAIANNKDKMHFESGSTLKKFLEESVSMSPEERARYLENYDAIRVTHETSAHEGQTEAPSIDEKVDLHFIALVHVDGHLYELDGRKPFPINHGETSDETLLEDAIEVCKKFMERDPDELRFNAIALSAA
Briefly: Inhibition of UCHL3 in HEK293T cell lysates at 25 uM using HA-tagged vinyl-sulfone as substrate measured after 2 to 30 mins by Western blot analysis. Type of test: subcellular. To be noted: Lysate. The method, boiled down:
as §1

The target in test [6] is T2, Ubiquitin carboxyl-terminal hydrolase 19 (Homo sapiens) (UniProt O94966).
T2 sequence (whole entry): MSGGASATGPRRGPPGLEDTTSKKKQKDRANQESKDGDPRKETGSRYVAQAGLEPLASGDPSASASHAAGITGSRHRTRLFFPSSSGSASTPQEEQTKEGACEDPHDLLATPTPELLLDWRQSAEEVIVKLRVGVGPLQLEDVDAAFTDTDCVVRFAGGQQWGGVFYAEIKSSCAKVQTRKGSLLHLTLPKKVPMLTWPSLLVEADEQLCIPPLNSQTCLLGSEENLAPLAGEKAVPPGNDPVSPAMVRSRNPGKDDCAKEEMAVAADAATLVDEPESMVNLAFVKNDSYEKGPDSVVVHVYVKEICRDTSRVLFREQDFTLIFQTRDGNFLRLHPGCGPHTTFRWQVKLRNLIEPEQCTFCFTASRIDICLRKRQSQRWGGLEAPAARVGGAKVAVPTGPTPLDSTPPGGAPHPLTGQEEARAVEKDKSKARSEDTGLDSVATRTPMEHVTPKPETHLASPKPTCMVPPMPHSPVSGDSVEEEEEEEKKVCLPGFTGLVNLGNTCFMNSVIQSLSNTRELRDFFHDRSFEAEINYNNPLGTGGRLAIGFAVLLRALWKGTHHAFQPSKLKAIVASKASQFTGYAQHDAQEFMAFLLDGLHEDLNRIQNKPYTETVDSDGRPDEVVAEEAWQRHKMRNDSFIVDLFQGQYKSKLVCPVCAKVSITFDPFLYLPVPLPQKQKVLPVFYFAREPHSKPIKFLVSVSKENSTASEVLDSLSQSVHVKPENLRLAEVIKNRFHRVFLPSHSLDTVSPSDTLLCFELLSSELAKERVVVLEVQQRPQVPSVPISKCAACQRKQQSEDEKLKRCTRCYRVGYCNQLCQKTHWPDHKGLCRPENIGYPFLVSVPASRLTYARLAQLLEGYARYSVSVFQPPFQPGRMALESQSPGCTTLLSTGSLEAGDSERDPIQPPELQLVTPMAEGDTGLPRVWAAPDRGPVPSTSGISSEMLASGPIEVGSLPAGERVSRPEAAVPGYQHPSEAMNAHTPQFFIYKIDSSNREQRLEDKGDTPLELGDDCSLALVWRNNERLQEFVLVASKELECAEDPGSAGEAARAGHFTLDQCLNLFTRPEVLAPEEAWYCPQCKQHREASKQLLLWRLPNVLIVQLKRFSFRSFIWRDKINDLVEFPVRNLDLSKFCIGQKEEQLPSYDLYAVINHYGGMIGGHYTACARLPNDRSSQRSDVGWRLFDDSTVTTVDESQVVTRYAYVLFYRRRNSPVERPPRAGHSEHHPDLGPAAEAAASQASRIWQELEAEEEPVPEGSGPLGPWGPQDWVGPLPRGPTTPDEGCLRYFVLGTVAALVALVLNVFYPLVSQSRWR
Kind of test: Inhibition of USP19 in HEK293T cell lysates assessed as enzyme recovery at 250 uM using HA-tagged vinyl-sulfone as substrate […] followed by 10-fold dilution and subsequent substrate addition measured up to 2 hrs by Western blot analysis. Conditions: Lysate. Type of test: subcellular.

Test [7] has as its target T3, Papain (Carica papaya) (UniProt P00784).
T3 sequence (whole entry): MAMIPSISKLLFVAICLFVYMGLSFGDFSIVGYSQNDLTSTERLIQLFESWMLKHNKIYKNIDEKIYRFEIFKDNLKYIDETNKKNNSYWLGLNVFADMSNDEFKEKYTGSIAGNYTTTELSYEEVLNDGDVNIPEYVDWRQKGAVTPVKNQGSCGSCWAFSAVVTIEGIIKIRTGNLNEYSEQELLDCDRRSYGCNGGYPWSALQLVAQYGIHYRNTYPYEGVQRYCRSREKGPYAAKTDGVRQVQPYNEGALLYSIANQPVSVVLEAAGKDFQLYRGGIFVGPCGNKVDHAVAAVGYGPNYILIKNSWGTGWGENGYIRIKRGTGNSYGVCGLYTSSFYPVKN
Briefly: Inhibition of papaya papain at 100 uM using Z-Arg-AMC as substrate preincubated for 30 mins followed by substrate addition by fluorescence assay. The method, boiled down: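 Enzyme (papain or ficin) preincubated 30 min with inhibitor at 100 μM, then Z-Arg-AMC substrate added at 300 μM; AMC release followed.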

For test [8], the target named is Ubiquitin carboxyl-terminal hydrolase 7 (Homo sapiens) (UniProt Q93009). Kind of test: Inhibition of USP7 in human MCF7 cells assessed as decrease in Mdm2 expression at 25 uM after 4 hrs by Western blot analysis. Type of test: cell-based. In outline:
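MCF7 cells treated with compound for 4 h. Mdm2, p53 and p21 levels were determined by immunoblotting.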

The test system of test [9] is MCF7. Briefly: Cytotoxicity against human MCF7 cells assessed as decrease in cell viability treated every 24 hrs measured after 72 hrs by alamar blue assay. It counts as functional, cell-based. In outline:
(§2)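 MCF7 or B16/F10 cells dosed with compound every 24 h. Viable cells were quantified with Alamar Blue after 72 h.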

For test [10], the system named is B16-F10. Briefly: Cytotoxicity against mouse B16F10 cells assessed as decrease in cell viability treated every 24 hrs measured after 72 hrs by alamar blue assay. It counts as functional, cell-based. In outline:
as §2
(In general: Resazurin is reduced to fluorescent resorufin, in cell work by metabolically active cells.)

Each structure is given as a SMILES string. Active and inactive are the calls of the source. The calls are words filed in the database; no cut-off is given here.

Chain of Ubiquitin carboxyl-terminal hydrolase 7 (Homo sapiens) (Q93009 whole entry, looked up): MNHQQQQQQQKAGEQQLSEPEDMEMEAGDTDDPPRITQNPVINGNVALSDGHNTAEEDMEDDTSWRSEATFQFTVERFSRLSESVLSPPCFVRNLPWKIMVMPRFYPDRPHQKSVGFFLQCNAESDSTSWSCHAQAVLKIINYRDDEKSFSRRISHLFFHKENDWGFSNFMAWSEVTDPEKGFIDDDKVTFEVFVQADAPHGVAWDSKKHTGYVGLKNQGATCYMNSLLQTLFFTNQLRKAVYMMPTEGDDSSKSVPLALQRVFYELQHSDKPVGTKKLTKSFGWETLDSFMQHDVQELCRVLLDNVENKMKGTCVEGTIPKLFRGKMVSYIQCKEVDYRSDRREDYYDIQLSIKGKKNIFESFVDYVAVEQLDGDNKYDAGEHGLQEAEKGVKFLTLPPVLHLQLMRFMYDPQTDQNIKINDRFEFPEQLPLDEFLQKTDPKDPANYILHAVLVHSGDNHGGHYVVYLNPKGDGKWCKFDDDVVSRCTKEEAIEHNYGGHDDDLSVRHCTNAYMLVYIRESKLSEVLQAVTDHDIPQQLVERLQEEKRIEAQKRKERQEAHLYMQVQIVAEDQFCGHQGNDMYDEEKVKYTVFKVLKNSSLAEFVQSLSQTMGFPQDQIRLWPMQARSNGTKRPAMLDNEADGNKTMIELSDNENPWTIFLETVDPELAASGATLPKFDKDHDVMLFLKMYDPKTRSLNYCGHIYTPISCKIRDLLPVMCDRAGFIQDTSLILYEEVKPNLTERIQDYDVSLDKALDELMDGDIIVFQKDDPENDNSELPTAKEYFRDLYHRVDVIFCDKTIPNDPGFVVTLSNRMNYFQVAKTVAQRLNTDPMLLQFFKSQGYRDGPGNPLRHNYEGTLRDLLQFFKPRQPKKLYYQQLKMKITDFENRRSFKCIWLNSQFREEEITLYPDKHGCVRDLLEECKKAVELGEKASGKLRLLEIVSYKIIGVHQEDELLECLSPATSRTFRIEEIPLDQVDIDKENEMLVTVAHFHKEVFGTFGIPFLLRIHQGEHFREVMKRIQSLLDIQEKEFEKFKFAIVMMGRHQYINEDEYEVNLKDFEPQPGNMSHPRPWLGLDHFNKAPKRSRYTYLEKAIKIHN
Chain of Ubiquitin carboxyl-terminal hydrolase 15 (Homo sapiens) (Q9Y4E8 whole entry): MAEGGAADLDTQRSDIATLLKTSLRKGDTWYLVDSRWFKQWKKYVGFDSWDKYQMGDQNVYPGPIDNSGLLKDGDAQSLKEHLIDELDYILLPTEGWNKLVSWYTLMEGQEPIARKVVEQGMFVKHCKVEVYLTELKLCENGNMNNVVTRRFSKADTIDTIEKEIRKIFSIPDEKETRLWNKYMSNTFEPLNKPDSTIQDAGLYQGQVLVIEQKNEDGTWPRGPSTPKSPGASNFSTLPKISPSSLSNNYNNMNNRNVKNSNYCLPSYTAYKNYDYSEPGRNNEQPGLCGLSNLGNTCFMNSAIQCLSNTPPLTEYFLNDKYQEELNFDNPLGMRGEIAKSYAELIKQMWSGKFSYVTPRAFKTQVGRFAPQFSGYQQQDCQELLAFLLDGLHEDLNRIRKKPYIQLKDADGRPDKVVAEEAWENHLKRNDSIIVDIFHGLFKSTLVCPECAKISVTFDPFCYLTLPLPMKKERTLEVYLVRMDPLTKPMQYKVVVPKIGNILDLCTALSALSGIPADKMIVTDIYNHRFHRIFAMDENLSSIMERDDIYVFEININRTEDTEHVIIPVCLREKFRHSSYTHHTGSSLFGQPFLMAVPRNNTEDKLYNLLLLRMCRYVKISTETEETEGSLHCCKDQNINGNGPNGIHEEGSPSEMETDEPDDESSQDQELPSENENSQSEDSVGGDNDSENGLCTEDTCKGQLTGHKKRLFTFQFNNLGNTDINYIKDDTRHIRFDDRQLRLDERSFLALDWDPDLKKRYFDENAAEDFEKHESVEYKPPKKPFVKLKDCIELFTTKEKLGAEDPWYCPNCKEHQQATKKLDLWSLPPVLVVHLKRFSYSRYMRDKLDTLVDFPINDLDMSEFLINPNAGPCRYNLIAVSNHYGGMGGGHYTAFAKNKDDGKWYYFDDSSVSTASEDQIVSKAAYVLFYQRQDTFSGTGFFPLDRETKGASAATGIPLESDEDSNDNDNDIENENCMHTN

Broadly, the EC50 is the midpoint of the concentration-response curve. For `NCc1ccc(OC(=O)Oc2ccc3ccccc3c2)cc1`, the 50% effective concentration (EC50) in test [1] was less than 50 µM. In addition, the inhibition result in test [2] and in test [8] was “Active” throughout. Also, the inhibition result in test [3], in test [4], in test [5], in [6] and in [7] was “inactive” each time. Moreover, the result in [9] and in [10] was Active.

Values taken from ChEMBL document CHEMBL4371052, “Diarylcarbonates are a new class of deubiquitinating enzyme inhibitor” (Bioorg Med Chem Lett, 2019).
